The source made the active and inactive calls. The calls are words filed in the database; no cut-off is given here.
Columns and labels:
[1] = molecular target: T1, DNA topoisomerase 1 (Homo sapiens) (UniProt P11387); experiment: Inhibition of recombinant Top1 (unknown origin) using 3'-[32P]-end-labeled 117 bp oligonucleotide as substrate after 20 mins by SDS-PAGE analysis
T1 sequence (whole entry): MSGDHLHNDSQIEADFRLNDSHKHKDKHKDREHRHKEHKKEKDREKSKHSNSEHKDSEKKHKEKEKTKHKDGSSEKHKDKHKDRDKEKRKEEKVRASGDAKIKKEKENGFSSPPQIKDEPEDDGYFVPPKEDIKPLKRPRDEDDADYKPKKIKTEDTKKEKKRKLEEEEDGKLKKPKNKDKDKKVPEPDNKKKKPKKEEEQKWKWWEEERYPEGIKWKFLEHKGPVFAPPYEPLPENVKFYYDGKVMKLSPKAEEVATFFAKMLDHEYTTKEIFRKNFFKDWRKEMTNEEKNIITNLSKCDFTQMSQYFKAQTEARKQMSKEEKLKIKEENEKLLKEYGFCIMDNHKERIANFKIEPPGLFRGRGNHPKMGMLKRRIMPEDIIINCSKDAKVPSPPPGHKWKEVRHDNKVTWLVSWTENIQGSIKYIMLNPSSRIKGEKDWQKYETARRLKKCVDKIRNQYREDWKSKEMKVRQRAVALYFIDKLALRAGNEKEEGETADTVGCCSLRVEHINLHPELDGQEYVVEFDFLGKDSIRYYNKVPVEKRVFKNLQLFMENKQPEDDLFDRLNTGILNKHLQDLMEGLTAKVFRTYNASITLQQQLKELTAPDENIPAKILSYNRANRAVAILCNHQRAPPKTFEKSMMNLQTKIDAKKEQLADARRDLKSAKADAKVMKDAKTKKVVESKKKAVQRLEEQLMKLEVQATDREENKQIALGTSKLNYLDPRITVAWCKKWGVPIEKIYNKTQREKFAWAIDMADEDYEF
Procedure, shortened: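 3′-[32P]-end-labeled 117-bp DNA at 2 nM incubated with recombinant Top1 at 25 °C for 20 min across a range of compound concentrations. Stopped with SDS (0.5% final) plus formamide loading dye, then 20% denaturing PAGE. Dried gels were phosphorimaged.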

[2] = molecular target: Tyrosyl-DNA phosphodiesterase 1 (Homo sapiens, UniProt Q9NUW8); experiment: Inhibition of recombinant Tdp1 (unknown origin) using 5'-[32P]-labeled single-stranded DNA oligonucleotide containing 3'-phosphotyrosine as substrate after 15 mins by PAGE analysis
Chain of Tyrosyl-DNA phosphodiesterase 1 (Q9NUW8 whole entry): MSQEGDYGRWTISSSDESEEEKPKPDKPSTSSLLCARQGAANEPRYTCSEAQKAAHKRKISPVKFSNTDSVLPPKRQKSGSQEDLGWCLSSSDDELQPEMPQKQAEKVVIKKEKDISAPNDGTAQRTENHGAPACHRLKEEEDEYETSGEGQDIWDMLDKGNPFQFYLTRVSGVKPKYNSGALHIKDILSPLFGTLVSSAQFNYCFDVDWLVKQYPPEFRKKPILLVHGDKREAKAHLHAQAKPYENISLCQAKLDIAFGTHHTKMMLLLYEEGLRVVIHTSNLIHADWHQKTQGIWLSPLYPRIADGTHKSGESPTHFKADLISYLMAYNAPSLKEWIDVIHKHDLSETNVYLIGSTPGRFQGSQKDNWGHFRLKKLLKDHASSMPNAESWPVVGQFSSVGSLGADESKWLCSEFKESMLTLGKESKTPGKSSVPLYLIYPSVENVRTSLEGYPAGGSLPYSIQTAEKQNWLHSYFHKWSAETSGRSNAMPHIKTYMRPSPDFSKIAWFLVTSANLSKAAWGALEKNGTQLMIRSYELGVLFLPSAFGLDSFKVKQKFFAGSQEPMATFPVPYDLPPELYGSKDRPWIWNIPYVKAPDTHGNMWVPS

[3] = molecular target: T1, DNA topoisomerase 1 (Homo sapiens); experiment: Inhibition of recombinant Top1 (unknown origin) using 3'-[32P]-end-labeled 117 bp oligonucleotide as substrate after 20 mins by SDS-PAGE analysis relative to 1 uM MJ-3-65
SF-539 = experiment: Growth inhibition of human SF539 cells; assay type: functional
Procedure, shortened: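 Human cancer cell line panel, compounds tested at concentrations up to 10 μM. GI50 per cell line is the mean of two determinations where a standard error is given, otherwise from one determination.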

MDA-MB-435 = experiment: Growth inhibition of human MDA-MB-435 cells; assay type: functional
SN12C = experiment: Growth inhibition of human SN12C cells; assay type: functional
DU-145 = experiment: Growth inhibition of human DU145 cells; assay type: functional
OVCAR-3 = experiment: Growth inhibition of human OVCAR3 cells; assay type: functional
UACC-62 = experiment: Growth inhibition of human UACC62 cells; assay type: functional
HCT-116 = experiment: Growth inhibition of human HCT116 cells; assay type: functional
HOP-62 = experiment: Growth inhibition of human HOP62 cells; assay type: functional

Compound	inhibition [1]	IC50 [2]	inhibition [3]	GI50 (MDA-MB-435)	GI50 (SN12C)	GI50 (DU-145)	GI50 (OVCAR-3)	GI50 (HCT-116)	also measured
NCCCn1c2c(c3ccc(NC(=O)CCCC(=O)O)cc3c1=O)C(=O)c1ccccc1-2	inactive	> 111 µM							
COc1ccc2c(c1)-c1c(c3ccc([N+](=O)[O-])cc3c(=O)n1CCCN1CCOCC1)C2=O		> 111 µM	Active						
Cn1c2c(c3ccc(NC(=O)CC(=O)O)cc3c1=O)C(=O)c1ccccc1-2		> 111 µM							
Cn1c2c(c3ccc(NCC(=O)O)cc3c1=O)C(=O)c1ccccc1-2	inactive	> 111 µM							
NCCCn1c2c(c3ccc(NC(=O)C(=O)O)cc3c1=O)C(=O)c1ccccc1-2	inactive	> 111 µM							
COC(=O)CCC(=O)Nc1ccc2c3c(n(CCCNC(=O)OC(C)(C)C)c(=O)c2c1)-c1ccccc1C3=O	inactive	> 111 µM							
NCCCn1c2c(c3ccccc3c1=O)C(=O)c1ccccc1-2			Active						
CC(=O)Nc1ccc2c3c(n(CCCN)c(=O)c2c1)-c1ccccc1C3=O	inactive								
COC(=O)CCCC(=O)Nc1ccc2c3c(n(C)c(=O)c2c1)-c1ccccc1C3=O	inactive	> 111 µM							
COC(=O)CC(=O)Nc1ccc2c3c(n(CCCNC(=O)OC(C)(C)C)c(=O)c2c1)-c1ccccc1C3=O	inactive	> 111 µM							
NCCCn1c2c(c3ccc(NC(=O)CC(=O)O)cc3c1=O)C(=O)c1ccccc1-2	inactive	> 111 µM							
COC(=O)CCCCC(=O)Nc1ccc2c3c(n(C)c(=O)c2c1)-c1ccccc1C3=O	inactive	> 111 µM							
COC(=O)CC(=O)Nc1ccc2c3c(n(CCCN)c(=O)c2c1)-c1ccccc1C3=O		18 µM		2.33 µM	1.46 µM	1.57 µM	3.22 µM	0.54 µM	GI50 (SF-539): 4.03 µM; GI50 (UACC-62): 1.69 µM; GI50 (HOP-62): 1.56 µM
COc1ccc2c(c1)-c1c(c3ccc([N+](=O)[O-])cc3c(=O)n1CCCN)C2=O			Active	0.58 µM	0.15 µM	0.18 µM	0.54 µM	0.06 µM	GI50 (SF-539): 0.61 µM
COC(=O)CCCCC(=O)Nc1ccc2c3c(n(CCCN)c(=O)c2c1)-c1ccccc1C3=O				4.3 µM	1.82 µM	0.77 µM	3.52 µM	0.51 µM	GI50 (SF-539): 5.65 µM; GI50 (UACC-62): 2.43 µM; GI50 (HOP-62): 2.32 µM
O=C1c2ccccc2-c2c1c1ccc([N+](=O)[O-])cc1c(=O)n2CCCO			Active	1.97 µM	0.47 µM	0.43 µM	0.87 µM	0.19 µM	GI50 (UACC-62): 0.31 µM
NCCCn1c2c(c3ccc(NCC(=O)O)cc3c1=O)C(=O)c1ccccc1-2	inactive			1.14 µM	0.49 µM	1.51 µM	1.6 µM	0.33 µM	GI50 (SF-539): 1.79 µM; GI50 (UACC-62): 0.72 µM; GI50 (HOP-62): 0.65 µM
N#Cc1ccc2c3c(n(CCCN4CCOCC4)c(=O)c2c1)-c1ccccc1C3=O		> 111 µM	Active						
CN(C)CCCn1c2c(c3ccc(C#N)cc3c1=O)C(=O)c1ccccc1-2			Active	0.62 µM	0.19 µM	0.24 µM	1.72 µM	0.05 µM	GI50 (SF-539): 1.12 µM; GI50 (UACC-62): 0.19 µM; GI50 (HOP-62): 0.26 µM
Cn1c2c(c3ccc(NC(=O)C(=O)O)cc3c1=O)C(=O)c1ccccc1-2			Active						
COc1ccc2c(c1)-c1c(c3ccc([N+](=O)[O-])cc3c(=O)n1CCCN=[N+]=[N-])C2=O	inactive	> 111 µM							
CCOC(=O)CNc1ccc2c3c(n(CCCN)c(=O)c2c1)-c1ccccc1C3=O				3.05 µM	1.75 µM	1.68 µM	3.12 µM	0.44 µM	GI50 (SF-539): 8.91 µM; GI50 (UACC-62): 2.25 µM; GI50 (HOP-62): 0.93 µM

From ChEMBL document CHEMBL2311405, “Synthesis and biological evaluation of indenoisoquinolines that inhibit both tyrosyl-DNA phosphodiesterase I (Tdp1) and topoisomerase I (Top1)” (J Med Chem, 2013)
